Results published in ChEMBL document CHEMBL1177884, “1,2-ethane bis-1-amino-4-benzamidine is active against several brain insult and seizure challenges through anti-NMDA mechanisms targeting the 3H-TCP binding site and antioxidant action” (Eur J Med Chem, 2010).
pIC50: −log10 of the molar value. Active and inactive are the calls of the source.

Columns and labels:
[1] = system: Mus musculus; test: Anticonvulsant activity in Swiss mouse assessed as inhibition of maximal electroshock-induced seizures at 30 mg/kg, ip after 4 hrs; format: functional, organism-based; parameters: dose 30 mg/kg
Method in brief: (§1)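 Mice dosed ip with compound in methylcellulose at 30, 100 or 300 mg/kg. MES or subcutaneous pentylenetetrazol seizure tests run 30 min and 4 h after dosing, and occasionally at 15 min and 1 h.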

[2] = system: Mus musculus; test: Anticonvulsant activity in Swiss mouse assessed as inhibition of maximal electroshock-induced seizures at 300 mg/kg, ip after 4 hrs; format: functional, organism-based; parameters: dose 300 mg/kg
Method in brief: (§2)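 Mice dosed ip with compound in methylcellulose at 30, 100 or 300 mg/kg. MES or subcutaneous pentylenetetrazol seizure tests run 30 min and 4 h after dosing, and occasionally at 15 min and 1 h. Activity scored as the percentage of animals protected, in bands (75–100%, 50–75%, 25–50%, 0–25%, none).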

[3] = system: Mus musculus; test: Anticonvulsant activity in Swiss mouse assessed as inhibition of ScPTZ-induced seizures at 100 mg/kg, ip after 30 mins; format: functional, organism-based; parameters: dose 100 mg/kg; method in brief: as §2
[4] = system: Mus musculus; test: Neurotoxicity in Swiss mouse assessed as inability of animal to maintain on rotarod at 30 mg/kg, ip after 4 hrs by rotarod test; format: toxicity, organism-based; details: in vivo
Method in brief: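 Minimal acute neurotoxicity assessed by rotarod: mouse placed on a 1 inch knurled rod rotating at 6 rpm, at 15 min, 30 min, 1 h or 4 h after ip dosing in methylcellulose.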

[5] = system: Mus musculus; test: Neurotoxicity in Swiss mouse assessed as inability of animal to maintain on rotarod […], ip after 15 mins by rotarod test; format: toxicity, organism-based; details: in vivo
Method in brief: (§3)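 Minimal acute neurotoxicity assessed by rotarod: mouse placed on a 1 inch knurled rod rotating at 6 rpm, at 15 min, 30 min, 1 h or 4 h after ip dosing in methylcellulose. Scored as the percentage of animals toxic, in bands (75–100%, 50–75%, 25–50%, 0–25%, none).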

[6] = system: Mus musculus; test: Anticonvulsant activity in Swiss mouse assessed as inhibition of ScPTZ-induced seizures at 300 mg/kg, ip after 4 hrs; format: functional, organism-based; parameters: dose 300 mg/kg; method in brief: as §2
[7] = system: Mus musculus; test: Anticonvulsant activity in Swiss mouse assessed as inhibition of maximal electroshock-induced seizures at 300 mg/kg, ip after 30 mins; format: functional, organism-based; parameters: dose 300 mg/kg; method in brief: as §2
[8] = system: Mus musculus; test: Anticonvulsant activity in Swiss mouse assessed as inhibition of ScPTZ-induced seizures at 30 mg/kg, ip after 30 mins; format: functional, organism-based; parameters: dose 30 mg/kg; method in brief: as §1
[9] = system: Mus musculus; test: Neurotoxicity in Swiss mouse assessed as inability of animal to maintain on rotarod […], ip after 1 hr by rotarod test; format: toxicity, organism-based; details: in vivo; method in brief: as §3
[10] = system: Mus musculus; test: Anticonvulsant activity in Swiss mouse assessed as inhibition of maximal electroshock-induced seizures at 100 mg/kg, ip after 30 mins; format: functional, organism-based; parameters: dose 100 mg/kg; method in brief: as §2
[11] = system: Mus musculus; test: Anticonvulsant activity in Swiss mouse assessed as inhibition of maximal electroshock-induced seizures at 30 mg/kg, ip after 30 mins; format: functional, organism-based; parameters: dose 30 mg/kg; method in brief: as §1
[12] = system: Mus musculus; test: Neurotoxicity in Swiss mouse assessed as inability of animal to maintain on rotarod […], ip after 4 hr by rotarod test; format: toxicity, organism-based; details: in vivo; method in brief: as §3
[13] = system: Mus musculus; test: Neurotoxicity in Swiss mouse assessed as inability of animal to maintain on rotarod at 100 mg, ip after 30 mins by rotarod test; format: toxicity, organism-based; details: in vivo, 0.5 h; method in brief: as §3
[14] = system: Mus musculus; test: Anticonvulsant activity in Swiss mouse assessed as inhibition of maximal electroshock-induced seizures at 100 mg/kg, ip after 4 hrs; format: functional, organism-based; parameters: dose 100 mg/kg; method in brief: as §2
[15] = system: Mus musculus; test: Anticonvulsant activity in Swiss mouse assessed as inhibition of ScPTZ-induced seizures at 30 mg/kg, ip after 4 hrs; format: functional, organism-based; parameters: dose 30 mg/kg; method in brief: as §1
[16] = system: Mus musculus; test: Neurotoxicity in Swiss mouse assessed as inability of animal to maintain on rotarod at 300 mg, ip after 30 mins by rotarod test; format: toxicity, organism-based; details: in vivo, 0.5 h; method in brief: as §3
[17] = Antioxidant activity assessed as inhibition of pyrogallol autooxidation; format: functional; parameters: concentration or dose not given beside the values; details: dose or concentration not given here
Method in brief: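 Pyrogallol autooxidation followed at 420 nm in pH 7.4 TRIS saline (5 mM TRIS, 50 mM NaCl). Compound at 0.5 mM final, from a 50 mM DMSO stock; DMSO alone served as blank. Reaction started with 0.75 mM pyrogallol. Percent inhibition calculated from rates over the first 2 min. Mean of three separate determinations.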

[18] = system: Mus musculus; test: Neurotoxicity in Swiss mouse assessed as inability of animal to maintain on rotarod […], ip after 4 hrs by rotarod test; format: toxicity, organism-based; details: in vivo; method in brief: as §3
[19] = system: Mus musculus; test: Anticonvulsant activity in Swiss mouse assessed as inhibition of ScPTZ-induced seizures at 100 mg/kg, ip after 4 hrs; format: functional, organism-based; parameters: dose 100 mg/kg; method in brief: as §2
[20] = system: Mus musculus; test: Anticonvulsant activity in Swiss mouse assessed as inhibition of ScPTZ-induced seizures at 300 mg/kg, ip after 30 mins; format: functional; parameters: scale not given: the % may be the effect or the level left; details: route intraperitoneal; method in brief: as §2
[21] = system: Mus musculus; test: Anticonvulsant activity against magnesium deprivation mediated audiogenic seizure in OF1 mouse assessed as duration of cunvulsions at 6 mg/kg, ip; format: functional; details: route intraperitoneal
[22] = system: Mus musculus; test: Anticonvulsant activity in OF1 mouse assessed as protection against NMDA-induced seizures at 49 mg/kg,; format: functional
Method in brief: (§4)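 Normally fed OF1 mice. Compound given ip 1 hr before ip NMDA (137 mg/kg). Protection scored as no seizures over 4 hours after NMDA and no death within 48 hours. […] At 49 mg/kg, the read-out was the NMDA seizure threshold.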

[23] = system: Mus musculus; test: Anxiolytic activity against OF1 mouse assessed as increase in number of crossings of photocell activity meter at 5 mg/kg, ip administered 1 hr before testing measured for 3 mins; details: route intraperitoneal
[24] = organism: Mus musculus; test: Anticonvulsant activity in OF1 mouse assessed as protection against NMDA-induced seizures; format: functional; method in brief: as §4
[25] = system: Mus musculus; test: Antinociceptive activity against thermal-stimulus induced pain reflex in OF1 mouse assessed as maximal possible effect at 30 mg/kg, ip after 45 mins by hot plate assay; format: functional; details: route intraperitoneal
Method in brief: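 OF1 mice given compound ip 45 min before testing, then placed on a hot plate at 55 ± 1 °C. Latency to a pain reflex (vocalization, paw lick, hindpaw flick or jump) recorded, with a 30 s cut-off. Latencies converted to % maximum possible effect. Mean ± SD, 6 treated vs 6 untreated mice per dose.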

[26] = system: Mus musculus; test: Anticonvulsant activity against magnesium deprivation mediated audiogenic seizure in OF1 mouse assessed as duration of recovery at 6 mg/kg, ip; format: functional; details: route intraperitoneal
[27] = system: Mus musculus; test: Anticonvulsant activity in Swiss mouse assessed as inhibition of ScPTZ-induced seizures at 100 mg/kg, ip after 1 hr; format: functional; parameters: scale not given: the % may be the effect or the level left; details: route intraperitoneal; method in brief: as §2
[28] = system: Mus musculus; test: Anxiolytic activity against OF1 mouse assessed as increase in number of crossings of photocell activity meter at 10 mg/kg, ip administered 1 hr before testing measured for 3 mins; details: route intraperitoneal
[29] = system: Mus musculus; test: Antinociceptive activity against thermal-stimulus induced pain reflex in OF1 mouse assessed as maximal possible effect at 60 mg/kg, ip after 45 mins by hot plate assay; details: route intraperitoneal
[30] = system: Mus musculus; test: Neuroprotective activity against ibotenate-induced focal cerebral injury in Swiss mouse assessed as reduction in size of lesions in white matter at 4 ug/kg, ip; format: functional; parameters: scale not given: the % may be the effect or the level left
Method in brief: (§5)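 Swiss mouse pups anesthetized with isoflurane, then given 10 µg ibotenate by stereotaxic injection into the right frontoparietal area as two 1 µl boluses. Compound in DMSO given ip at 4 µg/kg; controls received DMSO ip. Brains fixed 5 days later. Lesion maximal diameter in white and cortical grey matter measured on cresyl-violet-stained serial coronal sections, 15 µm thick. ANOVA with Bonferroni test.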

[31] = system: Mus musculus; test: Anticonvulsant activity in Swiss mouse assessed as inhibition of ScPTZ-induced seizures at 100 mg/kg, ip after 15 mins; format: functional; parameters: scale not given: the % may be the effect or the level left; details: route intraperitoneal; method in brief: as §2
[32] = system: Mus musculus; test: Toxicity in OF1 mouse assessed as rectal temperature at 30 mg/kg; format: organism-based; parameters: dose 30 mg/kg; details: in vivo
Method in brief: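 Rectal temperature measured in mice given 30 mg/kg ip, 1 hr before testing.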

[33] = system: Mus musculus; test: Anticonvulsant activity against magnesium deprivation mediated audiogenic seizure in OF1 mouse assessed as duration of latency plus wide running period at 6 mg/kg, ip; format: functional; details: route intraperitoneal
[34] = system: Mus musculus; test: Neuroprotective activity against ibotenate-induced focal cerebral injury in Swiss mouse assessed as reduction in size of lesions in grey matter at 4 ug/kg, ip; format: functional; parameters: scale not given: the % may be the effect or the level left; method in brief: as §5
[35] = system: Mus musculus; test: Anxiolytic activity against OF1 mouse assessed as increase in number of crossings of photocell activity meter at 30 mg/kg, ip administered 1 hr before testing measured for 3 mins; details: route intraperitoneal
[36] = target: Glutamate NMDA receptor; test: Displacement of [3H]TCP from NMDA receptor in rat cerebral cortex

Structure (SMILES) | Activity [1] | Activity [2] | Activity [3] | Activity [4] | Activity [5] [%] | Activity [6] | Activity [7] | Activity [8] | Activity [9] [%] | Activity [10] | Activity [11] | Activity [12] | Activity [13] [%] | Activity [14] | Activity [15] | Activity [16] [%] | inhibition [17] [%] | Activity [18] | Activity [19] | Activity [20] [%] | further results
CN(CCN(C)c1ccc(C(=N)N)cc1)c1ccc(C(=N)N)cc1 | inactive | inactive | inactive | Non-toxic | 50 | inactive | inactive | inactive | 25 | inactive | inactive | Non-toxic | 25 | inactive | inactive | 75 | 51 | Non-toxic | inactive | 75 | –
N=C(N)c1ccc(NCCNc2ccc(C(=N)N)cc2)cc1 | inactive | inactive | inactive | Non-toxic | 50 | inactive | inactive | inactive | 75 | inactive | inactive | Non-toxic | 25 | inactive | inactive | 75 | 36.3 | 25% | inactive | 75 | Time [21]: 1.4 s; Activity [22]: >10%; Activity [23]: 103.3; ED50 [24]: 6 mg/kg; Activity [25]: 31.17%; Time [26]: 50.3 s; Activity [27]: 75%; Activity [28]: 90.5; Activity [29]: 70.33%; Activity [30]: 69%; Activity [31]: 75%; T [32]: 35.7 °C; Time [33]: 4.75 s; Activity [34]: 49%; Activity [35]: 13.3; pIC50 [36]: 5.85
N=C(N)c1ccc(N)cc1 | – | – | – | – | – | – | – | – | – | – | – | – | – | – | – | – | < 5 | – | – | – | –
CN(CCNc1ccc(C(=N)N)cc1)c1ccc(C(=N)N)cc1.Cl.Cl | inactive | – | inactive | Non-toxic | – | – | – | inactive | – | inactive | inactive | Non-toxic | 75 | inactive | inactive | 75 | 17.5 | – | inactive | – | –
CCN(CCNc1ccc(C(=N)N)cc1)c1ccc(C(=N)N)cc1.Cl.Cl | inactive | – | – | Non-toxic | – | – | – | – | – | – | inactive | – | 75 | – | inactive | 75 | 28.8 | – | – | – | –
